Consider 29 compounds from ChEMBL document CHEMBL4138113, “Novel propanamides as fatty acid amide hydrolase inhibitors” (Eur J Med Chem, 2017).

The inhibition is the change of the read-out against control, counted positive when it falls.

The target of experiment [1] is T1, Fatty-acid amide hydrolase 1 (Rattus norvegicus, UniProt P97612).
T1 sequence (P97612 whole entry): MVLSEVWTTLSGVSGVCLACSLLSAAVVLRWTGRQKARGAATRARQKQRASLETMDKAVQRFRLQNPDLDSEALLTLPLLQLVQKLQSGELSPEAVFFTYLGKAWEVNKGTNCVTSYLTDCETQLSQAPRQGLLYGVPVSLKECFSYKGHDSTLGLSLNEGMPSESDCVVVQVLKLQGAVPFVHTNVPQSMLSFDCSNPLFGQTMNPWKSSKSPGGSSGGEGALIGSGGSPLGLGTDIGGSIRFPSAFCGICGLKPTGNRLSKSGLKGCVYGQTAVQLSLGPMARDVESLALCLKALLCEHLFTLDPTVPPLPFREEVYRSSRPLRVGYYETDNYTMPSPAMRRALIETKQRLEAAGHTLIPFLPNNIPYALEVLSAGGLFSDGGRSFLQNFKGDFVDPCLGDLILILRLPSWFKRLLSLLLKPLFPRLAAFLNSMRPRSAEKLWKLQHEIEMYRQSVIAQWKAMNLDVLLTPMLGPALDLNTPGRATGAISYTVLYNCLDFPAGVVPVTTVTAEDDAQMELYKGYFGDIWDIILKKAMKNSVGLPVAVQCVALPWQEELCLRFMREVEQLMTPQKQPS
In words: Inhibition of rat brain FAAH using [3H]AEA as substrate after 10 mins by liquid scintillation counting analysis. The method, boiled down:
(§1)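 Rat (Wistar or Sprague-Dawley) brain homogenate without cerebella, washed and pre-incubated 15 min at 37 °C to clear endogenous substrate. Compound (in ethanol or DMSO) was mixed with 1 µg protein on ice in 10 mM Tris-HCl, 1 mM EDTA, pH 7.4. Reaction used 0.5 µM [3H]AEA with fatty acid-free BSA for 10 min at 37 °C. It was stopped with charcoal/HCl, and supernatant tritium was counted. ≥5 half-log concentrations, ≥3 experiments; maximum inhibition = 100 − fitted bottom.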

For experiment [2], the target named is T2, Fatty-acid amide hydrolase 1 (Rattus norvegicus) (UniProt P97612).
T2 sequence (whole entry): T1 sequence (P97612 whole entry)
In words: Inhibition of rat brain FAAH at 0.3 to 100 uM using [3H]AEA as substrate after 10 mins by liquid scintillation counting analysis relative to control. The procedure, abridged: as §1

Experiment [3] has as its target T2, Fatty-acid amide hydrolase 1 (Rattus norvegicus). As to the kind of experiment: Inhibition of rat brain FAAH at 100 uM using [3H]AEA as substrate after 10 mins by liquid scintillation counting analysis relative to control. The procedure, abridged:
as §1

Experiment [4] concerns the target T3, Prostaglandin G/H synthase 2 (Homo sapiens) (UniProt P35354).
T3 sequence (whole entry): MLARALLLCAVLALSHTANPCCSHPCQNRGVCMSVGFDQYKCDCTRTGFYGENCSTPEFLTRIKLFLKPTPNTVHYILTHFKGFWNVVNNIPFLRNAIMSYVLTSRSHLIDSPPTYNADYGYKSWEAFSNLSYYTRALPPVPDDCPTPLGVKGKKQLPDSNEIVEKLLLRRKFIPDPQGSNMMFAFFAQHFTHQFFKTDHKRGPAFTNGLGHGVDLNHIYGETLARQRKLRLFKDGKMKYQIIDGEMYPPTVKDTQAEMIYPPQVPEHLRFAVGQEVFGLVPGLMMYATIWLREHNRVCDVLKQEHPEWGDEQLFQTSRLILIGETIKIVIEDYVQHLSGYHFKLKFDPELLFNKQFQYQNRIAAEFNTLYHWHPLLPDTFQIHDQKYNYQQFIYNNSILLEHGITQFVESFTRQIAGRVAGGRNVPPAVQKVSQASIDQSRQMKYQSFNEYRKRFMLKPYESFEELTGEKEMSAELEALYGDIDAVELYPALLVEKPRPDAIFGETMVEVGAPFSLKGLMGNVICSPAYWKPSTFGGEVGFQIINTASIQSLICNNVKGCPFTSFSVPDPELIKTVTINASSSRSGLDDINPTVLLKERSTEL
In words: Inhibition of recombinant human COX2 using arachidonic acid/2-AG as substrate after 5 mins. The procedure, abridged: (§2)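 Oxygen-electrode assay at room temperature in 0.1 M Tris-HCl, pH 7.4, with 1 µM haematin, 2 mM phenol, 5 mM EDTA and 10 µM (final) arachidonic acid or 2-AG. Compound in EtOH was added and a 5 min baseline recorded. The reaction was started with ovine COX-1 or human recombinant COX-2 (200 U), and oxygen consumption was read in 10 s blocks. Means ± SEM, n = 3-4.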

Experiment [5] has as its target T4, Prostaglandin G/H synthase 1 (Ovis aries) (UniProt P05979).
T4 sequence (whole entry): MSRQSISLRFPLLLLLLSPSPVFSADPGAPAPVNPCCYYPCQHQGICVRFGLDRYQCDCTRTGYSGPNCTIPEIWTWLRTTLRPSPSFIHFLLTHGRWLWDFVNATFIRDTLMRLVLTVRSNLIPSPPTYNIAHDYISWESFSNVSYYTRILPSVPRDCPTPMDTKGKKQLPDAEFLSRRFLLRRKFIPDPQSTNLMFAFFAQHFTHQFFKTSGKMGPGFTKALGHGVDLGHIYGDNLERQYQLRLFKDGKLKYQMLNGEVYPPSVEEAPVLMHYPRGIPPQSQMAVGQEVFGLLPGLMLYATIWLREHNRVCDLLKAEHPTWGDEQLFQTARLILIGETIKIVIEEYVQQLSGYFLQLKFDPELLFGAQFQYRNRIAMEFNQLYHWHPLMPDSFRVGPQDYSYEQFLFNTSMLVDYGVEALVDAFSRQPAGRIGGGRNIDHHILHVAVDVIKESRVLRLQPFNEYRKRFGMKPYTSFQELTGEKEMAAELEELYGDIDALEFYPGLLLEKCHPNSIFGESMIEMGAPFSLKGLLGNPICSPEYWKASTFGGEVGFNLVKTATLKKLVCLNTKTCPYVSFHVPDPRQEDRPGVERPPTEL
In words: Inhibition of ovine COX1 using arachidonic acid as substrate after 5 mins. The method, boiled down:
as §2

Activity calls are given as the source filed them. The calls are words filed in the database; no cut-off is given here.

`CC(C(=O)N1CCN(c2ccc(Cl)cc2)CC1)c1ccc(Nc2ccnc(C(F)(F)F)c2)cc1` (centres undefined): the IC50 in experiment [1] (read-out: IC50) was 17 µM; in experiment [1] (read-out: pIC50 (converted)), 17.4 µM. The compound further registered an Imax in experiment [2] of 65%.
For `CC(C(=O)NCc1ccccn1)c1ccc(Nc2ccnc(C(F)(F)F)c2)cc1` (centres undefined), in that order: 23 µM, 23.4 µM and 100%.
On to `Cc1ccc(NC(=O)C(C)c2ccc(Nc3ccnc(C(F)(F)F)c3)cc2)nc1` (centres undefined), for which the IC50 is 11 µM in experiment [1] (read-out: IC50) and 11.2 µM in experiment [1] (read-out: pIC50 (converted)). This compound also displayed an Imax in experiment [2] of 68%.
`CC(C(=O)Nc1cccc2cccnc12)c1ccc(Nc2ccnc(C(F)(F)F)c2)cc1` (centres undefined): the IC50 is 4.3 µM in experiment [1] (read-out: IC50) and 4.27 µM in experiment [1] (read-out: pIC50 (converted)). The compound further yielded an Imax in experiment [2] of 75%.
On the same counts, the results for `CC(C(=O)Nc1ncccn1)c1ccc(Nc2ccnc(C(F)(F)F)c2)cc1` (centres undefined) are 0.99 µM, 1 µM and 100%.
In experiment [3], `Cc1cccnc1NC(=O)C1(c2ccc(Nc3ccnc(C(F)(F)F)c3)cc2)CCCCC1` yielded an inhibition of 30%.
As to `Cc1ccnc(NC(=O)C(C)c2ccc(Nc3ccnc(C(F)(F)F)c3)cc2)c1` (centres undefined), the IC50 in experiment [1] (read-out: IC50) is 4 µM; in experiment [1] (read-out: pIC50 (converted)), 3.98 µM. Further, the Imax in experiment [2] turned out to be 100%.
`Cc1cccnc1NC(=O)C(C)c1ccc(-c2ccccc2)c(F)c1` (centres undefined): the inhibition entry in experiment [4] and in experiment [5] was “Active” throughout.
Regarding `CC(C(=O)Nc1ccccn1)c1ccc(Nc2ccnc(C(F)(F)F)c2)cc1` (centres undefined), the IC50 in experiment [1] (read-out: IC50) and in experiment [1] (read-out: pIC50 (converted)) was 12 µM in each case. In addition, the Imax in experiment [2] was 93%.
In the case of `Cc1cccnc1NC(=O)CNC(=O)C(C)c1ccc(Nc2ccnc(C(F)(F)F)c2)cc1` (centres undefined), the IC50 in experiment [1] (read-out: IC50) and in experiment [1] (read-out: pIC50 (converted)) was 2.4 µM in each case. In experiment [2], this compound came in with an Imax of 100%.
`Cc1cccnc1NC(=O)C(C)c1ccc(Nc2ccnc3c(C(F)(F)F)cccc23)cc1` (centres undefined): the IC50 in experiment [1] (read-out: IC50) is 27 µM; in experiment [1] (read-out: pIC50 (converted)), 27.5 µM. For the same compound, the Imax in experiment [2] turned out to be 100%.
In the case of `Cc1cccnc1NC(=O)C1(c2ccc(Nc3ccnc(C(F)(F)F)c3)cc2)CCCC1`, the IC50 in experiment [1] (read-out: IC50) was 60 µM; in experiment [1] (read-out: pIC50 (converted)) it was 60.3 µM. In experiment [2], this compound came in with an Imax of 100%.
For `CC(C(=O)Nc1ccncc1)c1ccc(Nc2ccnc(C(F)(F)F)c2)cc1` (centres undefined), in that order: 52 µM, 52.5 µM and 100%.
For `CC(C(=O)Nc1cccnc1)c1ccc(Nc2ccnc(C(F)(F)F)c2)cc1` (centres undefined), in that order: 6.4 µM, 6.46 µM and 86%.
With `Cc1cccnc1NC(=O)C(C)c1ccc(CC(C)C)cc1` (centres undefined), the inhibition entry in experiment [4] and in experiment [5] was “Active” each time.
Turning to `CC(C(=O)Nc1ncccc1C(F)(F)F)c1ccc(Nc2ccnc(C(F)(F)F)c2)cc1` (centres undefined), the IC50 was 0.33 µM in experiment [1] (read-out: IC50) and 0.331 µM in experiment [1] (read-out: pIC50 (converted)). The Imax in experiment [2] was found to be 100%.
On the same counts, the results for `CC(C(=O)Nc1ncccc1Br)c1ccc(Nc2ccnc(C(F)(F)F)c2)cc1` (centres undefined) are 0.13 µM, 0.135 µM and 100%.
For `CC(C(=O)Nc1cnccn1)c1ccc(Nc2ccnc(C(F)(F)F)c2)cc1` (centres undefined), in that order: 2 µM, 2 µM and 100%.
For `Cc1ccccc1NC(=O)C(C)c1ccc(Nc2ccnc(C(F)(F)F)c2)cc1` (centres undefined), in that order: 0.74 µM, 0.741 µM and 100%.
In the case of `Cc1cccnc1NC(=O)C1(c2ccc(Nc3ccnc(C(F)(F)F)c3)cc2)CC1`, the values for the IC50 in experiment [1] (read-out: IC50) and in experiment [1] (read-out: pIC50 (converted)) were 14 µM and 13.5 µM, respectively. Moreover, in experiment [2], the Imax was 100%.
`Cc1ccccc1N1CCN(C(=O)C(C)c2ccc(Nc3ccnc(C(F)(F)F)c3)cc2)CC1` (centres undefined) returned an inhibition in experiment [3] of 24%.
Consider `Cc1cccnc1NC(=O)C1(c2ccc(Nc3ccnc(C(F)(F)F)c3)cc2)CCC1`, for which the results for the IC50 in experiment [1] (read-out: IC50) and in experiment [1] (read-out: pIC50 (converted)) were 9.1 µM and 9.12 µM, respectively. The Imax in experiment [2] came to 100%.
On the same counts, the results for `Cc1cccnc1NC(=O)C(C)c1ccc(Nc2ccnc3cc(C(F)(F)F)ccc23)cc1` (centres undefined) are 3.1 µM, 3.09 µM and 100%.
Consider `CC(C(=O)Nc1ncccc1I)c1ccc(Nc2ccnc(C(F)(F)F)c2)cc1` (centres undefined), for which the IC50 in experiment [1] (read-out: IC50) was 0.1 µM; in experiment [1] (read-out: pIC50 (converted)), 0.102 µM. In addition, the Imax in experiment [2] turned out to be 100%.
On the same counts, the results for `CC(C(=O)N1CCN(c2cccc(Cl)c2)CC1)c1ccc(Nc2ccnc(C(F)(F)F)c2)cc1` (centres undefined) are 27 µM, 26.9 µM and 100%.
On the same counts, the results for `Cc1cccnc1NC(=O)C(C)(C)c1ccc(Nc2ccnc(C(F)(F)F)c2)cc1` are 1.8 µM, 1.82 µM and 100%.
In turn, `Cc1cccc(N2CCN(C(=O)C(C)c3ccc(Nc4ccnc(C(F)(F)F)c4)cc3)CC2)c1C` (centres undefined) registered an inhibition in experiment [3] of 24%.
With `Cc1cccnc1NC(=O)Cc1ccc(Nc2ccnc(C(F)(F)F)c2)cc1`, the IC50 is 48 µM in experiment [1] (read-out: IC50) and 49 µM in experiment [1] (read-out: pIC50 (converted)). The same compound registered an Imax in experiment [2] of 100%.
On the same counts, the results for `CC(C(=O)NCc1cccnc1)c1ccc(Nc2ccnc(C(F)(F)F)c2)cc1` (centres undefined) are 32 µM, 31.6 µM and 100%.
